Test results as given in ChEMBL document CHEMBL1121740, “2-l-Rhamnopyranosyl[1,2,4]triazolo[1,5-a]pyridine. 4' and 3' Oxidation products. Synthesis and structure-activity relationships” (J Med Chem, 1981).
Converted amounts (≈) assume the structure as drawn.

Key:
[1] = Cytotoxic dose that inhibit multiplication of normal fibroblast cells (C3H cells); format: cell-based; details: mouse, read-out: CD50 (the source's name)
Outline: (§1)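 Growth assay on C3H mouse fibroblasts. 10⁴ cells are seeded per well, and different doses of product are added 24 h later. Cellular growth and morphology are examined on day +5.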

[2] = Cytotoxicity at 10 ug/mL against normal mouse fibroblasts (C3H cells) cells; format: cell-based
Outline: (§2)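 Colony-forming (plating efficiency) assay. 200 C3H or S+L- 3T3 FL cells per well, grown in McCoy's 5a with 10% heat-inactivated FCS. Various product concentrations are added 24 h after seeding. Colonies are stained with May Grunwald Giemsa and counted on day +9. Percent colony formation is taken relative to untreated control cells, set as 100% plating efficiency.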

[3] = Cytotoxicity at 20 ug/mL against normal mouse fibroblasts (C3H cells) cells; format: cell-based; outline: as §2
[4] = Cytotoxicity at 5 ug/mL against normal mouse fibroblasts (C3H cells) cells; format: cell-based; outline: as §2
[5] = Percent inhibition at 10 ug/mL for focus formation on day +10, using MSV assay on C3H cells without the addition of helper virus; format: functional; details: Mus musculus
Outline: (§3)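 MSV focus assay on C3H cells. 8 × 10⁴ cells are seeded per 60-mm dish and pretreated 24 h later with 20 µg/mL DEAE-dextran. Cells are infected with diluted MSV alone or MSV plus MuLV helper, with adsorption for 30 min at 37 °C. Filtered aqueous compound, diluted in medium, is added right after infection. Foci are counted on days 5 and 10. MSV titer was 7×10⁶.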

[6] = Percent inhibition at 10 ug/mL for focus formation on day +5, using MSV assay on C3H cells with optimal amount of helper virus; format: functional; details: Mus musculus; outline: as §3
[7] = Percent inhibition at 10 ug/mL for focus formation on day +5, using MSV assay on C3H cells without the addition of helper virus; format: functional; details: Mus musculus; outline: as §3
[8] = Percent inhibition at 20 ug/mL for focus formation on day +10, using MSV assay on C3H cells without the addition of helper virus; format: functional; details: Mus musculus; outline: as §3
[9] = Percent inhibition at 20 ug/mL for focus formation on day +5, using MSV assay on C3H cells with optimal amount of helper virus; format: functional; details: Mus musculus; outline: as §3
[10] = Cytotoxic dose that inhibit multiplication of normal fibroblasts; details: mouse, read-out: CD50 (the source's name); outline: as §1
[11] = Percent inhibition at 5 ug/mL for focus formation on day +10, using MSV assay on C3H cells without the addition of helper virus; format: functional; details: Mus musculus; outline: as §3
[12] = Percent inhibition at 5 ug/mL for focus formation on day +5, using MSV assay on C3H cells with optimal amount of helper virus; format: functional; details: Mus musculus; outline: as §3
[13] = Percent inhibition at 5 ug/mL for focus formation on day +5, using MSV assay on C3H cells without the addition of helper virus; format: functional; details: Mus musculus; outline: as §3
[14] = Percent inhibition at 20 ug/mL for focus formation on day +5, using MSV assay on C3H cells without the addition of helper virus; format: functional; details: Mus musculus; outline: as §3
[15] = Percent inhibition at 3 ug/mL for focus formation on day +10, using MSV assay on C3H cells without the addition of helper virus; format: functional; details: Mus musculus; outline: as §3
[16] = Percent inhibition at 3 ug/mL for focus formation on day +5, using MSV assay on C3H cells with optimal amount of helper virus; format: functional; details: Mus musculus; outline: as §3
[17] = Percent inhibition at 3 ug/mL for focus formation on day +5, using MSV assay on C3H cells without the addition of helper virus; format: functional; details: Mus musculus; outline: as §3
Murine leukemia virus = test: Inhibitory dose against MSV titer in the absence of Murine leukemia virus on day +10; format: functional, Mus musculus; details: read-out: ID50 (the source's name); outline: as §3
[18] = Cytotoxicity at 10 ug/mL against MSV transformed (S+L-cells) cells; format: cell-based; details: mouse; outline: as §2
[19] = Cytotoxicity at 20 ug/mL against MSV transformed (S+L-cells) cells; format: cell-based; details: mouse; outline: as §2
[20] = Cytotoxicity at 5 ug/mL against MSV transformed (S+L-cells) cells; format: cell-based; details: mouse; outline: as §2
[21] = Percent inhibition at 10 ug/mL for focus formation using MLV assay on S+L- cells; format: functional; details: Mus musculus
[22] = Percent inhibition at 3 ug/mL for focus formation using MLV assay on S+L- cells; format: functional; details: Mus musculus
[23] = Percent inhibition at 5 ug/mL for focus formation using MLV assay on S+L- cells; format: functional; details: Mus musculus
[24] = Toxic effect on S+L-cell colony formation; format: toxicity; details: mouse, S+L- cells; read-out: TD50 (the source's name)
Outline: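 S+L- (MSV-transformed 3T3 FL) cells grown in McCoy's 5a with 10% heat-inactivated fetal calf serum and antibiotics. Plating efficiency assay: 200 cells seeded per 35-mm well; product added at various concentrations 24 h after seeding. Colonies stained with May Grunwald Giemsa and counted on day +9. Colony formation expressed relative to untreated controls taken as 100% plating efficiency.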

## C[C@@H]1O[C@@H](c2nc3c([N+](=O)[O-])cccn3n2)[C@H](O)[C@H](O)[C@@H]1O
[1]
  CC50: 400 µg/mL (≈ 1290 µM)

## C[C@@H]1O[C@@H](c2nc3c([N+](=O)[O-])cccn3n2)[C@H](O)[C@H](O)[C@H]1O
[1]
  CC50: 500 µg/mL (≈ 1610 µM)

## CC1OC(c2nc3c([N+](=O)[O-])cccn3n2)=CC(O)C1O (stereo unspecified)
[2]
  Colony formation: 27%
[3]
  Colony formation: 2%
[4]
  Colony formation: 71.5%
[5]
  inhibition at 10 µg/mL: 58%
[6]
  inhibition at 10 µg/mL: 50%
[7]
  inhibition at 10 µg/mL: 64%
[8]
  inhibition at 20 µg/mL: 70%
[9]
  inhibition at 20 µg/mL: 76%
[10]
  CC50: 62.5 µg/mL (≈ 214 µM)
[11]
  inhibition at 5 µg/mL: 30%
[12]
  inhibition at 5 µg/mL: 26%
[13]
  inhibition at 5 µg/mL: 44%
[14]
  inhibition at 20 µg/mL: 91%
[15]
  inhibition at 3 µg/mL: 0%
[16]
  inhibition at 3 µg/mL: 39%
[17]
  inhibition at 3 µg/mL: 15%
Murine leukemia virus
  IC50: 9 µg/mL (≈ 30.8 µM)
[18]
  Colony formation: 18%
[19]
  Colony formation: 0%
[20]
  Colony formation: 49%
[21]
  inhibition at 10 µg/mL: 82.5%
[22]
  inhibition at 3 µg/mL: 30%
[23]
  inhibition at 5 µg/mL: 50%
[24]
  CC50: 5 µg/mL (≈ 17.1 µM)
